ChEMBL document CHEMBL4622869, “Discovery and structure-activity relationships study of positive allosteric modulators of the M3 muscarinic acetylcholine receptor” (Bioorg Med Chem, 2020)

Legend:
[1] = target: Muscarinic acetylcholine receptor M3 (Rattus norvegicus) (UniProt P08483); test: Positive allosteric modulation of muscarinic acetylcholine receptor M3 in Sprague-Dawley rat urinary bladder assessed as increase in 8 Hz electrical field stimulation-induced bladder contraction by measuring tension of isolated bladder contraction at 1 uM (reference value: 2.21 +/- 0.26 g)
Method in brief: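 Female Sprague-Dawley rats, 9–10 weeks old. Longitudinal bladder strips (~10×2 mm) in Krebs at 37°C, gassed with 95% O2/5% CO2. EFS at 8 Hz, 10 s trains, 0.3 ms pulses, voltage set to give about half-maximal response. Drug added cumulatively at 1, 3 and 10 μM, 10 stimulations per concentration. Contraction = peak minus basal tone, averaged over the last 3 contractions and compared with pre-drug value (n=7).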

[2] = Volume of distribution at steady state in Crl:CD(SD) rat at 0.3 mg/kg, iv measured up to 24 hrs by LC-MS/MS analysis; assay type: ADME, organism-based; conditions: in vivo, read-out: Vdss
Method in brief: (§1)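 Male Crl:CD(SD) rats, 8 weeks old, food deprived (n=4); iv 0.3 mg/kg or po 1 mg/kg in DMF/propylene glycol/water for injection (1/1/8) containing 1 M NaOH (2 equivalents). Plasma sampled to 24 h, assayed by validated LC-MS/MS. Parameters from each animal by noncompartmental analysis, reported as means.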

[3] = target: T1, Muscarinic acetylcholine receptor M5 (Homo sapiens) (UniProt P08912); test: Positive allosteric modulation of recombinant human muscarinic acetylcholine receptor M5 expressed in CHOK1 cells assessed as increase in carbachol-induced intracellular calcium flux at 10 uM preincubated for 5 mins followed by carbachol addition by Fluo4-AM dye based FLIPR assay relative to carbachol; assay type: functional, cell-based; conditions: CHO-K1
T1 sequence (whole entry): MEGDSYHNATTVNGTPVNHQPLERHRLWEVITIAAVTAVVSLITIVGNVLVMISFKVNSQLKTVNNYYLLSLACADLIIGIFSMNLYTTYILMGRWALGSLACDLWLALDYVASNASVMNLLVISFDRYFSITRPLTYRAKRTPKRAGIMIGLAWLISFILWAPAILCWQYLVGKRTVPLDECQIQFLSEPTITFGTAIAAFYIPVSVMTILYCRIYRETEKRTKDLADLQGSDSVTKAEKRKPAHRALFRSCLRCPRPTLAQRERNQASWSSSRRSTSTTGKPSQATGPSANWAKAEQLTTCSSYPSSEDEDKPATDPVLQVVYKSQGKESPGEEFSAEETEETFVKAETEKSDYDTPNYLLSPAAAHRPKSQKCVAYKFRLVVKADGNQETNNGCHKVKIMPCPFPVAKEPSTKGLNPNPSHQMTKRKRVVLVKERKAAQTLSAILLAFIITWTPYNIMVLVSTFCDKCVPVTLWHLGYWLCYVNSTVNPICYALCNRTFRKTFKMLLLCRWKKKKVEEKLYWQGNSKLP
Method in brief: (§2)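 CHO-K1 cells stably expressing human or rat M1–M5; M2 and M4 lines also co-express human Gα16. Cells loaded with 3.1 μM Fluo-4 AM in HBSS/20 mM HEPES pH 7.5/BSA/2.5 mM probenecid for ~2 h at room temperature. Test substance at 10 μM final, then carbachol (0.0024 nM–100 μM) ~5 min later; Ca2+ read by FLIPR Tetra. Fold shift = carbachol EC50 without / with test substance, from logistic fits.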

[4] = Tmax in Crl:CD(SD) rat at 1 mg/kg, po measured up to 24 hrs by LC-MS/MS analysis; assay type: ADME, organism-based; conditions: in vivo; method in brief: as §1
[5] = target: T2, Thrombopoietin receptor (Homo sapiens, UniProt P40238); test: Agonist activity at recombinant human c-Mpl receptor transfected in BA/F3 cells assessed as increase in cell proliferation by cell counting analysis; assay type: cell-based; conditions: baf3
T2 sequence (P40238 whole entry): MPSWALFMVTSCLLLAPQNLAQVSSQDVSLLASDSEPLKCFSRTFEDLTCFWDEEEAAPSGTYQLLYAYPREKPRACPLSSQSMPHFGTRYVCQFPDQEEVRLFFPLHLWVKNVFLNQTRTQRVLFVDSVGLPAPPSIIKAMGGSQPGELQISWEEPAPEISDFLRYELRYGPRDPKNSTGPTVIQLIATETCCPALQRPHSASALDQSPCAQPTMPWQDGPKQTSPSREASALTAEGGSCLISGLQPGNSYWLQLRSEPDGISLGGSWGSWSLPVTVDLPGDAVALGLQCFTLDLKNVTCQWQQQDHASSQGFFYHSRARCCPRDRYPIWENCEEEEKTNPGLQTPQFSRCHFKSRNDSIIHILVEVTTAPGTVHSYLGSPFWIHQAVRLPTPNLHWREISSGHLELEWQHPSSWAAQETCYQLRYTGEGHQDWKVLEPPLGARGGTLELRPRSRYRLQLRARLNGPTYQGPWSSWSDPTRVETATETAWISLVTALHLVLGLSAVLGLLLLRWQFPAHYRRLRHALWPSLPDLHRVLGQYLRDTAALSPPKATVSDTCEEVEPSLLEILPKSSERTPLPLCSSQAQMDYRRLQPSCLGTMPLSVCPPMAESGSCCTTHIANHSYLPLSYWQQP
Method in brief: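 Ba/F3 cells stably transfected with human c-Mpl by electroporation with blasticidin selection. 1×10^4 cells/well in RPMI-1640 with 10% FBS, with test substance (100 nM to 10 μM final), overnight at 37°C in 5% CO2. Cell Counting Kit added for about 5 h, then A450 read. Scale: untreated wells 0%, reference c-Mpl agonist at 1 μM 100%. EC30 from logistic regression.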

[6] = Cmax in Crl:CD(SD) rat at 1 mg/kg, po measured up to 24 hrs by LC-MS/MS analysis; assay type: ADME, organism-based; set-up: dose 1 mg/kg, route oral; conditions: in vivo; method in brief: as §1
[7] = target: T3, Muscarinic acetylcholine receptor M1 (Rattus norvegicus) (UniProt P08482); test: Positive allosteric modulation of recombinant rat muscarinic acetylcholine receptor M1 expressed in CHOK1 cells assessed as increase in carbachol-induced intracellular calcium flux at 10 uM preincubated for 5 mins followed by carbachol addition by Fluo4-AM dye based FLIPR assay relative to carbachol; assay type: functional, cell-based; conditions: CHO-K1; method in brief: as §2
T3 sequence (whole entry): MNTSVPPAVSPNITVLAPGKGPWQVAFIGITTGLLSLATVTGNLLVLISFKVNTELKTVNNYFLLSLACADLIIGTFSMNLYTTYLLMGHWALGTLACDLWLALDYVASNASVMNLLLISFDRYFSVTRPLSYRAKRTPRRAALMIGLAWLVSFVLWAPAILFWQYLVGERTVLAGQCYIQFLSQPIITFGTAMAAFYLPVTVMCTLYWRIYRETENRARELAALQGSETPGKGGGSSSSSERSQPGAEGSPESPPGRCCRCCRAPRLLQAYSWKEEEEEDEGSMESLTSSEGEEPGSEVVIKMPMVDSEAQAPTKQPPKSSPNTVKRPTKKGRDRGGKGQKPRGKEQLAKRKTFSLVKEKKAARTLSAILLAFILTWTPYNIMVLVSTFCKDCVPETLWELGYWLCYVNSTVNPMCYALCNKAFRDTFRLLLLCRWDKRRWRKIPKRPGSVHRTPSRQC

[8] = Half life in Crl:CD(SD) rat at 0.3 mg/kg, iv measured up to 24 hrs by LC-MS/MS analysis; assay type: ADME, organism-based; conditions: in vivo; method in brief: as §1
[9] = Oral bioavailability in Crl:CD(SD) rat at 1 mg/kg measured up to 24 hrs by LC-MS/MS analysis; assay type: ADME, organism-based; conditions: in vivo; method in brief: as §1

Sequence of Muscarinic acetylcholine receptor M3 (Rattus norvegicus) (P08483 whole entry, looked up): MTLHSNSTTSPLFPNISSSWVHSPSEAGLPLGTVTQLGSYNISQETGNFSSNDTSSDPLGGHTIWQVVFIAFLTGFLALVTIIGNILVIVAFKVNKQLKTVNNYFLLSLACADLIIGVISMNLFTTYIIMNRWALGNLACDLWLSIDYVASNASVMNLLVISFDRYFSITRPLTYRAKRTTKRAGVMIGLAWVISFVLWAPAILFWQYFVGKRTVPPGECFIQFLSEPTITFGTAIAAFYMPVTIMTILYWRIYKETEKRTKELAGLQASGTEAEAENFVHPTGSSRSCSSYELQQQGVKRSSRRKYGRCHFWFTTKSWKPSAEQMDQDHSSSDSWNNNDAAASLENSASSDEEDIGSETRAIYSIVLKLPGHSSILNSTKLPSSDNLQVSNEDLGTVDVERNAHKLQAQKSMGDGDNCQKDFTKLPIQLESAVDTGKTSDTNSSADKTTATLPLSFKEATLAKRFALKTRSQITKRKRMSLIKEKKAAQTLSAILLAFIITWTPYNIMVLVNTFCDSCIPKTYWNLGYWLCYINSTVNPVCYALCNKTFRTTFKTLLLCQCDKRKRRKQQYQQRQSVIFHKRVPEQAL

Activity [1]: 2.34 g | Vd [2]: 1.59 L/kg | fold change (FC) [3]: 94 | Tmax [4]: 0.31 h | Cmax [6]: 85.3 ng/mL | fold change (FC) [7]: 2.1 | half-life [8]: 2.43 h | bioavailability [9]: 19%
Structure (SMILES): CC[C@@H]1CCCN1Cc1sc(NC(=O)c2cnc(N3CCC(C(=O)O)CC3)cn2)nc1-c1ccc(OC)c(C(F)(F)F)c1.Cl.Cl
EC30 [5]: > 10 µM
